A short description of data set [1]: Cytotoxicity against human SH-SY5Y cells after 72 hrs by MTT assay. Format: functional, cell-based. The method, boiled down:
(§1)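 Cells cultured in DMEM or RPMI 1640 with 10% FBS. Seeded at about 2 × 10^3 per well and grown 24 h at 37 °C, 5% CO2. Compounds added at final 0.1–1000 uM for 72 h, 5 wells per concentration. MTT added for 4 h at 37 °C, then lysis overnight. Absorbance read at 570 nm against a 650 nm reference; IC50 calculated.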
(In general: Formazan colour is commonly taken as a measure of viable cells.)

The nature of data set [2]: Cytotoxicity against human HepG2 cells after 72 hrs by MTT assay. Format: functional, cell-based. As to conditions: HepG2, 72 h. Put shortly:
as §1

Data set [3] in a line: Cytotoxicity against human DU145 cells after 72 hrs by MTT assay. Format: functional, cell-based. As to conditions: DU-145, 72 h. Put shortly:
as §1

A short description of data set [4]: Cytotoxicity against human MCF7 cells after 72 hrs by MTT assay. As to conditions: MCF7, 72 h. Format: functional, cell-based. The method, boiled down:
as §1

The nature of data set [5]: Cytotoxicity against human A549 cells after 72 hrs by MTT assay. Format: functional, cell-based. As to conditions: A549, 72 h. Put shortly:
as §1

A short description of data set [6]: Cytotoxicity against human GES-1 cells assessed as reduction in cell viability after 72 hrs by MTT assay. Format: toxicity, cell-based, GES1. The method, boiled down:
as §1

Data set [7] is described as follows: Antitumor activity against human HepG2 cells xenografted in nude mouse assessed as tumor growth inhibition at 10 mg/kg, ip administered every day for 15 times measured from day 12 to 26. Format: functional. Further details: scale not given: the % may be the effect or the level left. Put shortly:
(§2)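 Female nude mice given 5 × 10^6 HepG-2 cells subcutaneously in the left flank. Randomized, n = 5 per group. Daily i.p. injection for 15 times, with saline as vehicle control. Tumor length and width recorded every other day; volume taken as 1/2·length·width² once tumors reached 130–160 mm3. Result is tumor growth inhibition versus the saline group.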
(In general: Xenograft models place foreign cells or tissue in a host animal.)

The subject of data set [8] is Mus musculus. Briefly: Toxicity in nude mouse xenografted with human HepG2 cells assessed as body weight change at 10 mg/kg, ip administered every day for 15 times measured from day 12 to 26. Format: organism-based. As to conditions: in vivo. Put shortly:
(§3)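 Same subcutaneous HepG-2 xenograft in female nude mice (5 × 10^6 cells, left flank). n = 5 per group, daily i.p. dosing for 15 times, saline control. Body weight of each mouse recorded every other day during therapy and followed after treatment stopped. Treated versus untreated compared by p value over days 12–26.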

Data set [9] in a line: Antitumor activity against human HepG2 cells xenografted in nude mouse assessed as tumor growth inhibition at 20 mg/kg, ip administered every day for 15 times measured from day 12 to 26. Format: functional. On the set-up: scale not given: the % may be the effect or the level left. The method, boiled down:
as §2

The test system of data set [10] is Mus musculus. Briefly: Toxicity in nude mouse xenografted with human HepG2 cells assessed as body weight change at 20 mg/kg, ip administered every day for 15 times measured from day 12 to 26. The conditions noted are these: in vivo. Format: organism-based. Put shortly:
as §3

Data set [11] relates to HepG2. As to the kind of experiment: Induction of apoptosis in human HepG2 cells assessed as late apoptotic cells at 6 uM after 24 hrs by Annexin V-FITC/propidium iodide staining based flow cytometric analysis analysis (reference value: 5.93 %). Format: functional.
Data set [12] is described as follows: Cell cycle arrest in human HepG2 cells assessed as accumulation at G1 phase at 1 to 3 uM after 24 hrs by propidium iodide staining-based flow cytometric analysis. Format: functional. The method, boiled down:
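HepG2 cells exposed 24 h, then trypsinized, washed in ice-cold PBS and fixed in ice-cold 70% ethanol for at least 24 h. Resuspended in 0.4 mL PBS with RNase A (1 mg/ml stock) and PI (500 ug/ml stock) for 30 min at 4 °C in the dark. Cycle distribution (G1, S, G2/M percentages) read by flow cytometry.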

Data set [13] concerns Mus musculus. Briefly: Toxicity in nude mouse xenografted with human HepG2 cells assessed as body weight change at 10 and 20 mg/kg, ip administered every day for 15 days and measured treatment cessation. Format: organism-based. As to conditions: in vivo, 360 h. The method, boiled down:
as §3

Data set [14] relates to HepG2. Briefly: Induction of apoptosis in human HepG2 cells assessed as early apoptotic cells at 4 uM after 24 hrs by Annexin V-FITC/propidium iodide staining based flow cytometric analysis analysis (reference value: 1.60 %). Format: functional. A general note: Flow cytometry measures light scatter and fluorescence of single cells or particles in a stream.
Data set [15] deals with HepG2. Briefly: Induction of apoptosis in human HepG2 cells assessed as necrotic cells at 6 uM after 24 hrs by Annexin V-FITC/propidium iodide staining based flow cytometric analysis analysis (reference value: 1.74 %). Format: functional.
Data set [16] has as its system HepG2. Briefly: Induction of apoptosis in human HepG2 cells assessed as viable cells at 6 uM after 24 hrs by Annexin V-FITC/propidium iodide staining based flow cytometric analysis analysis (reference value: 90.7 %). Format: functional. As to conditions: HepG2, 24 h, read-out: Activity.
Data set [17] relates to HepG2. As to the kind of experiment: Induction of apoptosis in human HepG2 cells assessed as late apoptotic cells at 4 uM after 24 hrs by Annexin V-FITC/propidium iodide staining based flow cytometric analysis analysis (reference value: 5.93 %). Format: functional.
Data set [18] relates to HepG2. As to the kind of experiment: Induction of apoptosis in human HepG2 cells assessed as viable cells at 4 uM after 24 hrs by Annexin V-FITC/propidium iodide staining based flow cytometric analysis analysis (reference value: 90.7 %). Format: functional. The conditions noted are these: HepG2, 24 h, read-out: Activity.
Data set [19] relates to HepG2. As to the kind of experiment: Induction of apoptosis in human HepG2 cells assessed as necrotic cells at 2 uM after 24 hrs by Annexin V-FITC/propidium iodide staining based flow cytometric analysis analysis (reference value: 1.74 %). Format: functional.
For data set [20], the system named is HepG2. Briefly: Induction of apoptosis in human HepG2 cells assessed as early apoptotic cells at 2 uM after 24 hrs by Annexin V-FITC/propidium iodide staining based flow cytometric analysis analysis (reference value: 1.60 %). Format: functional.
The test system of data set [21] is HepG2. Briefly: Induction of apoptosis in human HepG2 cells assessed as viable cells at 2 uM after 24 hrs by Annexin V-FITC/propidium iodide staining based flow cytometric analysis analysis (reference value: 90.7 %). Format: functional. As to conditions: HepG2, 24 h, read-out: Activity.
Data set [22] concerns HepG2. As to the kind of experiment: Induction of apoptosis in human HepG2 cells assessed as early apoptotic cells at 6 uM after 24 hrs by Annexin V-FITC/propidium iodide staining based flow cytometric analysis analysis (reference value: 1.60 %). Format: functional.
The test system of data set [23] is HepG2. Briefly: Induction of apoptosis in human HepG2 cells assessed as necrotic cells at 4 uM after 24 hrs by Annexin V-FITC/propidium iodide staining based flow cytometric analysis analysis (reference value: 1.74 %). Format: functional.
The subject of data set [24] is HepG2. As to the kind of experiment: Induction of apoptosis in human HepG2 cells assessed as late apoptotic cells at 2 uM after 24 hrs by Annexin V-FITC/propidium iodide staining based flow cytometric analysis analysis (reference value: 5.93 %). Format: functional.

SMILES strings stand for the structures. The source made the active and inactive calls. The rule behind the calls is not given here.

Regarding `CN(C)C1CCN(Cc2cc(Nc3ccc(N(CCCl)CCCl)cc3)n3ncc(C#N)c3n2)CC1`, the IC50 in [1] amounted to 7.86 µM; in data set [2], 4.01 µM; in data set [3], 7.67 µM; in data set [4], 12.4 µM; in data set [5], 5.12 µM. The 50% inhibitory concentration (IC50) at 72 h in data set [6] stood at 11.1 µM.
For `N#Cc1cnn2c(Nc3ccc(N(CCCl)CCCl)cc3)cc(CN3CCCC3)nc12`, the IC50 in [1] is 9.17 µM; in data set [2], 5.54 µM; in data set [3], 27.2 µM; in [4], 12.4 µM; in [5], 9.84 µM. Moreover, the 50% inhibitory concentration (IC50) at 72 h in data set [6] turned out to be 13.7 µM.
For `O=P1(N(CCCl)CCCl)NCCCO1` (centres undefined) [CYCLOPHOSPHAMIDE ANHYDROUS], the Activity in [7] was found to be 42.11%; in the data set on Mus musculus [8], 7.04%; in data set [9], 51.48%; in the data set with Mus musculus [10] it was 10.63%.
With `CNC(=O)c1cc(Oc2ccc(NC(=O)Nc3ccc(Cl)c(C(F)(F)F)c3)cc2)ccn1` [SORAFENIB], the Activity in data set [7] is given as 47.9%; in data set [9], 54.93%. The results for the IC50 in [1] and in data set [5] were 27.7 µM and 19.5 µM, respectively. For the same molecule, in data set [6], the IC50 at 72 h worked out at 10.7 µM.
For `CCN1CCN(Cc2cc(Nc3ccc(N(CCCl)CCCl)cc3)n3ncc(C#N)c3n2)CC1`, the half-inhibitory concentration (IC50) in data set [1] was 8.4 µM; in [2], 10.7 µM; in data set [3], 21.7 µM; in data set [4], 13.8 µM; in data set [5], 14.8 µM. Also, in data set [6], the IC50 at 72 h came to 13.5 µM.
Turning to `CN(C)Cc1cc(Nc2ccc(N(CCCl)CCCl)cc2)n2ncc(C#N)c2n1`, the IC50 in [1] was determined as 8.68 µM; in data set [2], 3.16 µM; in data set [3] it was 18.9 µM; in data set [4] it was 6.53 µM; in data set [5], 6.22 µM. For the same molecule, the IC50 at 72 h in [6] was 11 µM.
Consider `CN1CCN(Cc2cc(Nc3ccc(N(CCCl)CCCl)cc3)n3ncc(C#N)c3n2)CC1`, for which the concentration for half-maximal inhibition (IC50) stood at 7.42 µM in data set [1]; 2.92 µM in data set [2]; 23.6 µM in [3]; 12.2 µM in [4]; 8.9 µM in [5]. Further, the concentration for half-maximal inhibition (IC50) at 72 h in [6] was determined as 8.29 µM.
For the molecule `N#Cc1cnn2c(Nc3ccc(N(CCCl)CCCl)cc3)cc(CN3CCC(N4CCCCC4)CC3)nc12`, the Activity in data set [7] is 43.88%; in the data set with Mus musculus [8], 7.15%; in the data set on HepG2 [11] it was 29.5%; in data set [9], 58.26%; in the data set on Mus musculus [13], “Non-Toxic”; in the data set with HepG2 [14], 3.78%. Besides, the Activity with HepG2 [15] was found to be 7.69%; in the data set on Mus musculus [10], 9.21%; in the data set with HepG2 [17] it was 18%; in the data set with HepG2 [19], 3.39%; with HepG2 [20] it was 2.87%; with HepG2 [22] it was 5.56%. The Activity with HepG2 [23] was found to be 5.08%; in the data set with HepG2 [24] it was 11.9%. Further, the IC50 in data set [1] was determined as 6.02 µM; in data set [2] it was 0.21 µM; in data set [3], 6.82 µM; in [4] it was 8.31 µM; in data set [5], 6.13 µM. Also, the result in [12] was Active. Also, in the data set with HepG2 [16], the viability at 6 µM was determined as 57.3%. For the same molecule, the viability at 4 µM in the data set with HepG2 [18] was 73.2%. For the same molecule, in data set [6], the 50% inhibitory concentration (IC50) at 72 h stood at 9.54 µM. In addition, the viability at 2 µM in the data set with HepG2 [21] was 81.8%.
On to `CC1CCN(Cc2cc(Nc3ccc(N(CCCl)CCCl)cc3)n3ncc(C#N)c3n2)CC1`, for which the IC50 in data set [1] came to 19.2 µM; in data set [2], 23.6 µM; in [3], 43.4 µM; in data set [4], 82.9 µM; in data set [5], 18.3 µM. In addition, the IC50 at 72 h in data set [6] was 17.5 µM.

As usually defined, the IC50 is the concentration at which inhibition is half-maximal.
